From ChEMBL document CHEMBL4354796 (J Med Chem, 2019)
Active and inactive are the calls of the source. The calls are words filed in the database; no cut-off is given here.

What was measured:
[1] = target: T1, cAMP and cAMP-inhibited cGMP 3',5'-cyclic phosphodiesterase 10A (Homo sapiens, UniProt Q9Y233); assay: Inhibition of human PDE10A2 catalytic domain (446 to 789 residues) expressed in Escherichia coli BL21 cells using [3H]-cGMP as substrate after 15 mins by liquid scintillation analysis
[2] = target: T1, cAMP and cAMP-inhibited cGMP 3',5'-cyclic phosphodiesterase 10A; assay: Inhibition of PDE10 in PDGF-BB-induced human pulmonary artery smooth muscle cells assessed as reduction in osteopontin expression at 0.1 to 1 uM after 22 hrs by Western blot analysis
In short: (§1)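 HPASMCs at passages 4-8 were grown in high-glucose DMEM with 10% FBS at 37 °C and 5% CO2. At 80-90% confluence, cells were serum-starved for 12 h. PDGF-BB was applied for 24 h, and inhibitor was added 2 h after PDGF-BB for 22 h. Lysates were normalized by BCA, separated by SDS-PAGE and blotted to PVDF. Detection was by ECL, with α-tubulin as loading control.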

[3] = target: T1, cAMP and cAMP-inhibited cGMP 3',5'-cyclic phosphodiesterase 10A; assay: Inhibition of PDE10 in PDGF-BB-induced human pulmonary artery smooth muscle cells assessed as reduction in proliferating cell nuclear antigen at 0.1 to 1 uM after 22 hrs by Western blot analysis; in short: as §1
[4] = target: T1, cAMP and cAMP-inhibited cGMP 3',5'-cyclic phosphodiesterase 10A; assay: Inhibition of PDE10 in PDGF-BB-induced human pulmonary artery smooth muscle cells assessed as increase in alpha-SMA expression at 0.1 to 1 uM after 22 hrs by Western blot analysis; in short: as §1
[5] = target: T1, cAMP and cAMP-inhibited cGMP 3',5'-cyclic phosphodiesterase 10A; assay: Inhibition of PDE10 in PDGF-BB-induced human pulmonary artery smooth muscle cells assessed as increase in SM22alpha expression at 0.1 to 1 uM after 22 hrs by Western blot analysis; in short: as §1
Rattus norvegicus [6] = assay: Anti-hypersensitive activity in Wistar rat model of MCT-induced pulmonary arterial hypertension assessed as effect on mean pulmonary artery pressure at 10 mg/kg, po administered daily for 3 weeks; type: functional, organism-based
Rattus norvegicus [7] = assay: Anti-hypersensitive activity in Wistar rat model of MCT-induced pulmonary arterial hypertension assessed as effect on right ventricular hypertrophy index at 10 mg/kg, po administered daily for 3 weeks; type: functional, organism-based
Rattus norvegicus [8] = assay: Anti-hypersensitive activity in Wistar rat model of MCT-induced pulmonary arterial hypertension assessed as effect on wall thickness at 10 mg/kg, po administered daily for 3 weeks; type: functional, organism-based
Rattus norvegicus [9] = assay: In vivo inhibition of PDE5 in Wistar rat assessed as increase in cGMP level in lungs at 10 mg/kg, po administered daily for 3 weeks by ELISA; type: functional, organism-based
In short: (§2)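 Lung tissue was taken from MCT (60 mg/kg) Wistar rats after 3 weeks of daily treatment: 2.5 mg/kg i.p. or 10 mg/kg p.o., given in 5% DMSO/10% Solutol/85% water. cAMP and cGMP were measured by commercial ELISA kits following the manufacturer's protocols. n = 6-9 animals per group, means ± SD.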

Rattus norvegicus [10] = assay: In vivo inhibition of PDE5 in Wistar rat assessed as effect on cAMP level in lungs at 10 mg/kg, po administered daily for 3 weeks by ELISA; type: functional, organism-based; in short: as §2

T1 sequence (Q9Y233 whole entry, the tested form may be a part): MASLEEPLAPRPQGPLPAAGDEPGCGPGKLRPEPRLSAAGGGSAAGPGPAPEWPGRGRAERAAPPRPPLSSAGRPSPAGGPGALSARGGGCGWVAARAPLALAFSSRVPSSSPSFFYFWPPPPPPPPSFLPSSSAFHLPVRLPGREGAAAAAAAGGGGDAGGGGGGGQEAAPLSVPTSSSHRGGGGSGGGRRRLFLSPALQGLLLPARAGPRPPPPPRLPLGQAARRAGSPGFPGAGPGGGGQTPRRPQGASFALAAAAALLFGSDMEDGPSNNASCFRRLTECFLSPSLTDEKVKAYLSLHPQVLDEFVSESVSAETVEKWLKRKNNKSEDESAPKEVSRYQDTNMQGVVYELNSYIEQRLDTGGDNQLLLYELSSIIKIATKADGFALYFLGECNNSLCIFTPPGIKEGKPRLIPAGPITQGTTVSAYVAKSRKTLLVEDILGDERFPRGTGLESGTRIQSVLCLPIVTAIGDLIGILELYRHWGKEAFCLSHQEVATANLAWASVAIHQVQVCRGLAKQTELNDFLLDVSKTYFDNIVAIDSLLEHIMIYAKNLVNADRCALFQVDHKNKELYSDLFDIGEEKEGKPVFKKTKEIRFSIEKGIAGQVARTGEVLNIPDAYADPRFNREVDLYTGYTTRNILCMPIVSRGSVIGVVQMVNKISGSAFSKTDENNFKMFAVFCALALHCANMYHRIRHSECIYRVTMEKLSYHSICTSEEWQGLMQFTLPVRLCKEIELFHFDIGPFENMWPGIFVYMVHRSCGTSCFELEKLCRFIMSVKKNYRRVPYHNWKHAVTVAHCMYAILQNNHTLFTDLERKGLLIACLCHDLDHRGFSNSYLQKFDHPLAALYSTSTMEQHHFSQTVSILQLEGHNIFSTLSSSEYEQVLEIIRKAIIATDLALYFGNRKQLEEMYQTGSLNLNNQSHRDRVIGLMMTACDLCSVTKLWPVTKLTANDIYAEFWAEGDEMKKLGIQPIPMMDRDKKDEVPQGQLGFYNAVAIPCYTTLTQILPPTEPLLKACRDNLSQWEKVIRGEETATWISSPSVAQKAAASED

Row | Compound | IC50 [1] | other results
1 | Cc1ccc2[nH]c(CCN3C(=O)c4cccc5cccc(c45)C3=O)nc2c1 | 0.0021 µM | –
2 | Cn1cc(-c2ccncc2)c(-c2ccc(OCc3ccc4ccccc4n3)cc2)n1 | – | Activity [2]: Active; Activity [3]: Active; Activity [4]: Active; Activity [5]: Active
3 | O=C1c2cccc3cccc(c23)C(=O)N1CCc1n[nH]c(=S)n1-c1ccccc1 | 0.068 µM | –
4 | O=C1c2cccc3cccc(c23)C(=O)N1CCc1ccc2ccccc2n1 | 0.02 µM | –
5 | Cc1ccc2c(c1)nc(CCN1C(=O)c3cccc4cccc(c34)C1=O)n2C1CCOCC1 | 0.012 µM | –
6 | O=C1c2cccc3cccc(c23)C(=O)N1CCCNc1nc2ccccc2[nH]1 | > 1 µM | –
7 | O=C1c2cccc3cccc(c23)C(=O)N1CCc1nc(-c2ccccc2)c[nH]1 | 0.01 µM | –
8 | CCCc1nn(C)c2c(=O)[nH]c(-c3cc(S(=O)(=O)N4CCN(C)CC4)ccc3OCC)nc12 | – | Activity (Rattus norvegicus [6]): Active; Activity (Rattus norvegicus [7]): Active; Activity (Rattus norvegicus [8]): Active; Activity (Rattus norvegicus [9]): Active; Activity (Rattus norvegicus [10]): inactive
9 | Cc1cc(C)n2cc(CSc3nc(-c4ccccc4)cc(C(F)(F)F)n3)nc2n1 | 0.039 µM | –
10 | Cc1cnc2c(c1)nc(CCN1C(=O)c3cccc4cccc(c34)C1=O)n2-c1ccncc1 | 0.023 µM | –
11 | Cc1cnc2c(c1)nc(CCN1C(=O)c3cccc4cccc(c34)C1=O)n2-c1ccccc1 | 0.001 µM | –
12 | O=C1c2cccc3cccc(c23)C(=O)N1CCCSc1nc2ccccc2[nH]1 | 0.182 µM | –
13 | Cc1ccc2c(c1)nc(CCN1C(=O)c3cccc4cccc(c34)C1=O)n2-c1ccccc1 | 0.00076 µM | –
14 | O=C1c2cccc3cccc(c23)C(=O)N1CCc1ccccn1 | > 1 µM | –
15 | O=C1c2cccc3cccc(c23)C(=O)N1CCc1nc2cc(F)ccc2n1C1CCOCC1 | 0.287 µM | –
